Source: ChEMBL document CHEMBL1149258, “Synthesis and structure-activity relationships of novel histamine H1 antagonists: indolylpiperidinyl benzoic acid derivatives” (J Med Chem, 2004)

Key:
Histamine H1 receptor = Histamine H1 receptor (Cavia porcellus, UniProt P31389); assay: Displacement of [3H]mepyramine from histamine H1 receptor in guinea pig cerebellum membranes; type: cell membranes, Membrane
Summary of the method: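 Guinea pig cerebellum membranes (160 µg/mL) incubated with 0.7 nM [3H]-mepyramine at 30 °C for 30 min, 0.5 mL final volume, ended by filtration. Nonspecific binding with 10 µM promethazine. At least six concentrations in duplicate; IC50 by nonlinear regression. Compound stocks 10^-2 M in DMSO, diluted in 50% DMSO.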

[1] = molecular target: T1, Adrenergic receptor alpha-1 (Rattus norvegicus, UniProt P15823+P23944+P43140); assay: Displacement of [3H]prazosin from adrenergic alpha-1 receptor in rat brain membranes; type: cell membranes
T1 sequence (P15823 whole entry): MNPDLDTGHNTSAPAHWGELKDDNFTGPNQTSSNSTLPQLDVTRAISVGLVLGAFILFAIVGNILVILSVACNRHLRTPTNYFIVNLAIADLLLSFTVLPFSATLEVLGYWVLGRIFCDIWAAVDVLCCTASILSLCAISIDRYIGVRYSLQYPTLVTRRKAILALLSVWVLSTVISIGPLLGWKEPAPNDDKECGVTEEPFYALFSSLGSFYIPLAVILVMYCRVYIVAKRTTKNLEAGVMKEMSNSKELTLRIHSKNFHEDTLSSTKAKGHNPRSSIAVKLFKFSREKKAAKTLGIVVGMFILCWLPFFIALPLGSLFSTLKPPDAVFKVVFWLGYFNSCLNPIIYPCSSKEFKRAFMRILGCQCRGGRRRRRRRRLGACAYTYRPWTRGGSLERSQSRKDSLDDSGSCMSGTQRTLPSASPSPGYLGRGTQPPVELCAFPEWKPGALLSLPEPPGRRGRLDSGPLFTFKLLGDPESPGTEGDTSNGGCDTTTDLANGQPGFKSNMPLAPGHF
T1 sequence (P23944 whole entry): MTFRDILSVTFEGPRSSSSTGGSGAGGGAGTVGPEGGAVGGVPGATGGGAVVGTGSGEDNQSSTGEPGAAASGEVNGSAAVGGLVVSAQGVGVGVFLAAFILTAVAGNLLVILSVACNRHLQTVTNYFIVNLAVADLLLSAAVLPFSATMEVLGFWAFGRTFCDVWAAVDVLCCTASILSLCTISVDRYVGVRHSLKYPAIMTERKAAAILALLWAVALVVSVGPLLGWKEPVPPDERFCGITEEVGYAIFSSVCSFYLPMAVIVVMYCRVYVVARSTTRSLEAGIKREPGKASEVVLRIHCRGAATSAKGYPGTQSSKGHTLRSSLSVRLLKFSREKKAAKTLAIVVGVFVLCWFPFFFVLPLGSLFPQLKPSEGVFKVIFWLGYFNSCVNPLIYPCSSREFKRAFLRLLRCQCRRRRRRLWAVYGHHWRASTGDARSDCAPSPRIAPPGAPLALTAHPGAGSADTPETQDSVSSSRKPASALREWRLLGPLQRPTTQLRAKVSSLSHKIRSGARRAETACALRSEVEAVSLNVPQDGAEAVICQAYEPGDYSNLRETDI
T1 sequence (P43140 whole entry): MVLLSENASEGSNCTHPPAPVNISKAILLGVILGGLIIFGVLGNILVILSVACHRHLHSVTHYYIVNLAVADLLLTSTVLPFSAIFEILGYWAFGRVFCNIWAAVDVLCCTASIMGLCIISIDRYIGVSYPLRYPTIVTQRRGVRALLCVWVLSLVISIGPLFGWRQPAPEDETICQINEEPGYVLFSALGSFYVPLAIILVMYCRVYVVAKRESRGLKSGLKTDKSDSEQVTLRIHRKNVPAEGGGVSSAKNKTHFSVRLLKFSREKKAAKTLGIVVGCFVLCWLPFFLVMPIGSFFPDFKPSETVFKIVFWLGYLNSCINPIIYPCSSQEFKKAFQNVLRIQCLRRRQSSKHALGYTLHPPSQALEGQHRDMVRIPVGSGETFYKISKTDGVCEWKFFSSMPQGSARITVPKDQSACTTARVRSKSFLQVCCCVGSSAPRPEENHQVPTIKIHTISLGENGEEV
Summary of the method: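 Rat brain membranes (340 µg protein/mL) with 0.25 nM [3H]-prazosin in 50 mM Tris-HCl pH 7.7, room temperature, 60 min, filtration. Nonspecific binding with 100 µM prazosin. Several concentrations run in duplicate; IC50 by nonlinear regression.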

Rattus norvegicus [2] = assay: Inhibition of increase in histamine-induced cutaneous vascular permeability in orally dosed Wistar rat model after 4 hrs; type: functional; settings: po
Summary of the method: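 Fasted male rats (150-175 g; n=5 per condition) dosed orally in 0.5% methylcellulose/0.1% Tween 80. At 4 h, under light ether, received four intradermal injections of 5 µg histamine, then 0.5% Evans Blue iv. Killed 1 h later. Papule area from maximum and minimum diameters (ellipse); inhibition of papule area; ED50 (mg/kg, po).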

Rattus norvegicus [3] = assay: Inhibition of increase in histamine-induced cutaneous vascular permeability in orally dosed Wistar rat model after 8 hrs; type: functional; settings: po
Summary of the method: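 Male Wistar rats (150-175 g), fasted, dosed orally in 0.5% methylcellulose/0.1% Tween 80 (10 mL/kg), n=5. At 1 or 8 h after dosing, four intradermal injections of 5 µg histamine were given, plus iv 0.5% Evans Blue. Papule area (ellipse) measured 1 h later. ED50 in mg/kg po.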

[4] = molecular target: Histamine H1 receptor (Mus musculus) (UniProt P70174); assay: Ex vivo displacement of [3H]mepyramine from brain histamine H1 receptor in orally dosed Swiss Albino mouse; type: functional, organism-based
Summary of the method: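 Overnight-fasted male mice (20-25 g) dosed orally at several doses (0.5% methylcellulose/0.1% Tween 80, 10 mL/kg), killed 90 min later. Whole brain homogenised in ice-cold 0.05 M Na+/K+ phosphate pH 7.4; aliquots incubated in triplicate with 2 nM final [3H]-mepyramine, 40 min at 30 °C, then filtered. Nonspecific binding from 30 mg/kg po D-chlorpheniramine; total binding from vehicle. Three animals per dose; ED50 reported.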

Sequence of Histamine H1 receptor (P31389 whole entry): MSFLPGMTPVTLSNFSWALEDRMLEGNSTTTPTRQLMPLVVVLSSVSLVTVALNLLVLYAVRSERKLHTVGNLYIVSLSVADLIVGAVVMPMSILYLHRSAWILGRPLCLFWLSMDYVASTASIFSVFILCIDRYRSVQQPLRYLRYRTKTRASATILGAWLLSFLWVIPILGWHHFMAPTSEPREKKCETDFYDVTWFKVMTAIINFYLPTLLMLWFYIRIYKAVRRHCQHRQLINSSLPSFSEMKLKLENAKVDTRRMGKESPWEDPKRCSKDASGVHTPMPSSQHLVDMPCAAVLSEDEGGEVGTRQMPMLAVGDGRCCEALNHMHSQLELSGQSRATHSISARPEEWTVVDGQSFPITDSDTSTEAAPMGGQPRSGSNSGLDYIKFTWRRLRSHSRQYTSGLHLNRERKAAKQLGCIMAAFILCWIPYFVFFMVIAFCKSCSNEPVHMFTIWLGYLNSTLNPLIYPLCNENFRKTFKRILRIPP
Sequence of Histamine H1 receptor (Mus musculus) (P70174 whole entry): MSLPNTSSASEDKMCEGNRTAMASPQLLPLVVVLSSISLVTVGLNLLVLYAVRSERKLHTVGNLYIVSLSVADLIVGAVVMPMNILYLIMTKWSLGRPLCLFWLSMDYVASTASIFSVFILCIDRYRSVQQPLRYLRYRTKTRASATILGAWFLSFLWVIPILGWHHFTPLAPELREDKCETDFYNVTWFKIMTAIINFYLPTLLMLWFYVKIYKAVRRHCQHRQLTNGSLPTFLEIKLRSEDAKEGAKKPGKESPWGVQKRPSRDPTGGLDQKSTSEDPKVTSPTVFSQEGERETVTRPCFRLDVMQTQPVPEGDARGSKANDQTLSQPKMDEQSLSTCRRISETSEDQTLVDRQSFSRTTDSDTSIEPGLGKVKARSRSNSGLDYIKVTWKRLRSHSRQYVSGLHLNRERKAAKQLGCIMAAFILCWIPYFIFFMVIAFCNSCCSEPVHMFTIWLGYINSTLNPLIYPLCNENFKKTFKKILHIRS

Compound	IC50 (Histamine H1 receptor)	IC50 [1] [µM]	ED50 (Rattus norvegicus [2]) [mg/kg]	ED50 (Rattus norvegicus [3])	ED50 [4] [mg/kg]
O=C(O)c1ccccc1OCCN1CCC(c2cn(Cc3ccco3)c3cc(F)ccc23)CC1	0.037 µM (antagonist)	> 10	0.32	2.2 mg/kg (antagonist)	–
COCCn1cc(C2CCN(Cc3ccc(OC)c(C(=O)O)c3)CC2)c2ccc(F)cc21	–	> 10	0.06	0.02 mg/kg (antagonist)	4
O=C(O)c1ccccc1OCCN1CCC(c2cn(CCC3COCCO3)c3ccccc23)CC1 (configuration not stated)	0.39 µM (antagonist)	6.2	3	–	–
CCOCCn1cc(C2CCN(Cc3cc(C(=O)O)ccc3Br)CC2)c2ccccc21	0.345 µM (antagonist)	> 10	3	–	–
COc1ccc(CN2CCC(c3cn(Cc4ccoc4)c4cc(F)ccc34)CC2)cc1C(=O)O	–	> 10	0.02	0.037 mg/kg (antagonist)	7
COCCn1cc(C2CCN(Cc3cccc(C(=O)O)c3)CC2)c2ccc(F)cc21	0.15 µM (antagonist)	> 10	1	–	–
O=C(O)c1cccc(CN2CCC(c3cn(Cc4cccs4)c4ccccc34)CC2)c1	–	> 10	3	–	–
CCOCCn1cc(C2CCN(CCOc3ccccc3C(=O)O)CC2)c2cc(F)ccc21	0.1 µM (antagonist)	10	–	–	–
O=C(O)c1cccc(CN2CCC(c3cn(Cc4ccc(Cl)s4)c4ccccc34)CC2)c1	0.103 µM (antagonist)	–	> 3	–	–
CCOCCn1cc(C2CCN(CCOc3ccc(C)cc3C(=O)O)CC2)c2ccccc21	0.221 µM (antagonist)	8.6	–	–	–
CCOCCn1cc(C2CCN(Cc3cccc(OCC(=O)O)c3)CC2)c2ccccc21	0.13 µM (antagonist)	> 10	3	–	–
CCOCCn1cc(C2CCN(Cc3ccc(OC)c(C(=O)O)c3)CC2)c2ccccc21	–	–	0.02	–	–
CCOCCn1cc(C2CCN(CCOc3ccccc3C(=O)O)CC2)c2cccc(C)c21	0.5 µM (antagonist)	7.6	–	–	–
CCOCCn1cc(C2CCN(CCOc3cccc(C(=O)O)c3)CC2)c2ccccc21	–	2	–	–	–
CCOCCn1cc(C2CCN(Cc3ccc(OCC(=O)O)cc3)CC2)c2ccccc21	0.322 µM (antagonist)	> 10	> 3	–	–
O=C(O)c1ccccc1OCCN1CCC(c2cn(Cc3ccco3)c3ccccc23)CC1	–	> 10	3	–	–
O=C(O)c1ccccc1OCCN1CCC(c2cn(CC3CC3)c3ccccc23)CC1	–	> 10	0.6	1.3 mg/kg (antagonist)	> 100
COc1ccc(CN2CCC(c3cn(Cc4ccc(Cl)s4)c4cc(F)ccc34)CC2)cc1C(=O)O	–	> 10	0.19	0.09 mg/kg (antagonist)	5.5
CCOCCn1cc(C2CCN(Cc3ccc(F)c(C(=O)O)c3)CC2)c2ccccc21	0.3 µM (antagonist)	> 10	–	0.01 mg/kg (antagonist)	0.5
C=CCn1cc(C2CCN(CCOc3ccccc3C(=O)O)CC2)c2ccccc21	–	> 10	3	–	–
CCOCCn1cc(C2CCN(Cc3ccccc3C(=O)O)CC2)c2ccccc21	0.33 µM (antagonist)	> 10	3	–	–
O=C(O)c1cccc(CN2CCC(c3cn(Cc4ccco4)c4ccccc34)CC2)c1	0.087 µM (antagonist)	> 10	1	–	–
CCOCCn1cc(C2CCN(Cc3cccc(C(=O)O)c3)CC2)c2ccccc21	0.218 µM (antagonist)	–	0.011	–	–
CCOCCn1cc(C2CCN(Cc3ccccc3OCC(=O)O)CC2)c2ccccc21	0.196 µM (antagonist)	> 10	> 3	–	–
O=C(O)c1ccccc1OCCN1CCC(c2cn(Cc3ccc(Cl)s3)c3ccccc23)CC1	–	–	3	–	–
CCOCCn1cc(C2CCN(CCOc3ccccc3C(=O)O)CC2)c2cccc(Br)c21	0.08 µM (antagonist)	10	> 3	–	–
CCOCCn1cc(C2CCN(Cc3cccc(C(=O)O)c3)CC2)c2cc(OC)ccc21	0.5 µM (antagonist)	> 10	> 3	–	–

Now from value to molecule, other results behind:

IC50 (Histamine H1 receptor)	IC50 [1] [µM]	Compound	ED50 (Rattus norvegicus [2]) [mg/kg]	ED50 (Rattus norvegicus [3])	ED50 [4] [mg/kg]
–	3	CCOCCn1cc(C2CCN(CCOc3ccc(C(=O)O)cc3)CC2)c2ccccc21	–	–	–
0.034 µM (antagonist)	–	CCOCCn1cc(C2CCN(CCOc3cc(OC)ccc3C(=O)O)CC2)c2ccccc21	0.17	–	–
0.219 µM (antagonist)	> 10	CCOCCn1cc(C2CCN(CCOc3ccc(C(C)=O)cc3C(=O)O)CC2)c2ccccc21	–	–	–
–	> 10	COCCn1cc(C2CCN(CCOc3ccccc3C(=O)O)CC2)c2ccccc21	1.1	–	–
–	> 10	O=C(O)c1ccccc1OCCN1CCC(c2cn(CC3CC3)c3cc(F)ccc23)CC1	0.11	0.5 mg/kg (antagonist)	–
0.57 µM (antagonist)	> 10	O=C(O)c1ccccc1OCCN1CCC(c2cn(CCc3ccccn3)c3ccccc23)CC1	–	–	–
0.225 µM (antagonist)	6.9	CCOCCn1cc(C2CCN(CCOc3c(Br)cc(Br)cc3C(=O)O)CC2)c2ccccc21	–	–	–
0.15 µM (antagonist)	3.6	CCOCCn1cc(C2CCN(CCOc3ccccc3C(=O)O)CC2)c2cc(Br)ccc21	–	–	–
0.5 µM (antagonist)	10	CCOCCn1cc(C2CCN(CCOc3cccc(F)c3C(=O)O)CC2)c2ccccc21	–	–	–
> 0.5 µM	6.9	CCOCCn1cc(C2CCN(CCOc3ccccc3C(=O)O)CC2)c2ccc(C(F)(F)F)cc21	–	–	–
0.098 µM (antagonist)	3.7	O=C(O)c1ccccc1OCCN1CCC(c2cn(Cc3cccs3)c3ccccc23)CC1	–	–	–
0.028 µM (antagonist)	> 10	O=C(O)c1ccccc1OCCN1CCC(c2cn(Cc3ccc(Cl)s3)c3cc(F)ccc23)CC1	1	–	–
0.1 µM (antagonist)	< 10	CCOCCn1cc(C2CCN(CCOc3ccsc3C(=O)O)CC2)c2ccccc21	–	–	–
0.076 µM (antagonist)	10	CCOCCn1cc(C2CCN(CCOc3ccccc3C(=O)O)CC2)c2ccc(F)cc21	–	–	–
